Laboratory results as given in ChEMBL document CHEMBL1949515, “Regioselective synthesis and antimicrobial activities of some novel aryloxyacetic acid derivatives” (2012).
≈ marks a conversion by molar mass, not a printed value. Calls of active or inactive are those of the source. The rule behind the calls is not given here.

What was measured:
Bacillus subtilis [1] = assay: Antibacterial activity against Bacillus subtilis ATCC 6633 after 24 hrs by agar well diffusion method; type: functional
Outline: (§1)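 Agar well diffusion on nutrient agar seeded with bacterial suspension at 1 × 10⁸ CFU/mL. Wells received compound solution from a stock of 100 mg per mL DMSO. Plates incubated 24 h at 37 °C. Read-out is inhibition zone diameter (mm), done in triplicate and averaged.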

Candida albicans [2] = assay: Antifungal activity against Candida albicans NRRL Y-477 after 48 hrs by agar well diffusion method; type: functional
Outline: (§2)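 Fungal agar well diffusion on Sabouraud dextrose agar seeded at 1 × 10⁶ CFU/mL. Wells received compound solution from a 100 mg per mL DMSO stock. Incubation 48 h at 28 °C. Inhibition zone diameter (mm) measured in triplicate and averaged.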

Saccharomyces cerevisiae [3] = assay: Antifungal activity against Saccharomyces cerevisiae by two fold serial dilution method; type: functional
Outline: (§3)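 MIC determined by two-fold serial dilution in the appropriate nutrient broth, only for compounds that gave sizeable inhibition zones in the well diffusion screen. Final concentrations stepped down by halves from 66 (66, 33, 16.5 …).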

Escherichia coli [4] = assay: Antibacterial activity against Escherichia coli ATCC 25922 after 24 hrs by agar well diffusion method; type: functional; outline: as §1
Staphylococcus aureus [5] = assay: Antibacterial activity against Staphylococcus aureus ATCC 29213 after 24 hrs by agar well diffusion method; type: functional; outline: as §1
Klebsiella pneumoniae [6] = assay: Antibacterial activity against Klebsiella pneumoniae ATCC 13883 after 24 hrs by two fold serial dilution method; type: functional; settings: ATCC 13883, 24 h; outline: as §3
Micrococcus luteus [7] = assay: Antibacterial activity against Sarcina lutea after 24 hrs by agar well diffusion method; type: functional; outline: as §1
Priestia megaterium [8] = assay: Antibacterial activity against Bacillus megaterium after 24 hrs by agar well diffusion method; type: functional; outline: as §1
Pseudomonas aeruginosa [9] = assay: Antibacterial activity against Pseudomonas aeruginosa ATCC 27953 after 24 hrs by agar well diffusion method; type: functional; outline: as §1
Escherichia coli [10] = assay: Antibacterial activity against Escherichia coli ATCC 25922 after 24 hrs by two fold serial dilution method; type: functional; settings: ATCC 25922, 24 h; outline: as §3
Candida albicans [11] = assay: Antifungal activity against Candida albicans NRRL Y-477 by two fold serial dilution method; type: functional; outline: as §3
Mycolicibacterium phlei [12] = assay: Antibacterial activity against Mycobacterium phlei after 24 hrs by agar well diffusion method; type: functional; outline: as §1
Saccharomyces cerevisiae [13] = assay: Antifungal activity against Saccharomyces cerevisiae after 48 hrs by agar well diffusion method; type: functional; outline: as §2
Klebsiella pneumoniae [14] = assay: Antibacterial activity against Klebsiella pneumoniae ATCC 13883 after 24 hrs by agar well diffusion method; type: functional; outline: as §1
Bacillus subtilis [15] = assay: Antibacterial activity against Bacillus subtilis ATCC 6633 after 24 hrs by two fold serial dilution method; type: functional; settings: ATCC 6633, 24 h; outline: as §3
Priestia megaterium [16] = assay: Antibacterial activity against Bacillus megaterium after 24 hrs by two fold serial dilution method; type: functional; outline: as §3
Micrococcus luteus [17] = assay: Antibacterial activity against Sarcina lutea after 24 hrs by two fold serial dilution method; type: functional; outline: as §3
Mycolicibacterium phlei [18] = assay: Antibacterial activity against Mycobacterium phlei after 24 hrs by two fold serial dilution method; type: functional; outline: as §3
Pseudomonas aeruginosa [19] = assay: Antibacterial activity against Pseudomonas aeruginosa ATCC 27953 after 24 hrs by two fold serial dilution method; type: functional; settings: ATCC 27953, 24 h; outline: as §3
Staphylococcus aureus [20] = assay: Antibacterial activity against Staphylococcus aureus ATCC 29213 after 24 hrs by two fold serial dilution method; type: functional; settings: ATCC 29213, 24 h; outline: as §3
Saccharomyces cerevisiae [21] = assay: Antifungal activity against Saccharomyces cerevisiae at 50 ug/ml after 48 hrs by agar well diffusion method; type: functional; settings: read-out: DIZ
Outline: (§4)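 Fungal agar well diffusion. Plates were seeded with 1 × 10⁶ CFU/mL fungal suspension on Sabouraud dextrose agar. Wells were filled with compound solution from a 100 mg/mL DMSO stock. Plates were incubated 48 h at 28 °C. The mean inhibition zone diameter (mm) was taken from triplicate runs. Ketoconazole was the standard.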

Candida albicans [22] = assay: Antifungal activity against Candida albicans NRRL Y-477 at 50 ug/ml after 48 hrs by agar well diffusion method; type: functional; settings: NRRL Y-477, 48 h, read-out: DIZ; outline: as §4
Priestia megaterium [23] = assay: Antibacterial activity against Bacillus megaterium at 50 ug/ml after 24 hrs by agar well diffusion method; type: functional; settings: read-out: DIZ
Staphylococcus aureus [24] = assay: microbe, parasite or virus in culture; settings: ATCC 29213, 24 h, read-out: DIZ
Klebsiella pneumoniae [25] = assay: microbe, parasite or virus in culture; settings: ATCC 13883, 24 h, read-out: DIZ
Pseudomonas aeruginosa [26] = assay: microbe, parasite or virus in culture; settings: ATCC 27953, 24 h, read-out: DIZ
Bacillus subtilis [27] = assay: microbe, parasite or virus in culture; settings: ATCC 6633, 24 h, read-out: DIZ
Mycolicibacterium phlei [28] = assay: Antibacterial activity against Mycobacterium phlei at 50 ug/ml after 24 hrs by agar well diffusion method; type: functional; settings: read-out: DIZ
Outline: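 Agar well diffusion. Plates were seeded with bacterial suspension at 1 × 10⁸ CFU/mL spread on nutrient agar. Wells received compound solution made as a 100 mg/mL DMSO stock. Plates were incubated 24 h at 37 °C. Read-out was inhibition zone diameter (mm), run in triplicate and averaged. Ciprofloxacin was the reference.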

Micrococcus luteus [29] = assay: Antibacterial activity against Sarcina lutea at 50 ug/ml after 24 hrs by agar well diffusion method; type: functional; settings: read-out: DIZ

Compound	diameter of the inhibition zone (DIZ) (Bacillus subtilis [1])	diameter of the inhibition zone (DIZ) (Candida albicans [2])	MIC (Saccharomyces cerevisiae [3]) [µg/mL]	diameter of the inhibition zone (DIZ) (Escherichia coli [4])	diameter of the inhibition zone (DIZ) (Staphylococcus aureus [5])	MIC (Klebsiella pneumoniae [6]) [µg/mL]	diameter of the inhibition zone (DIZ) (Micrococcus luteus [7])	diameter of the inhibition zone (DIZ) (Priestia megaterium [8])	diameter of the inhibition zone (DIZ) (Pseudomonas aeruginosa [9])	MIC (Escherichia coli [10]) [µg/mL]	MIC (Candida albicans [11]) [µg/mL]	diameter of the inhibition zone (DIZ) (Mycolicibacterium phlei [12])	diameter of the inhibition zone (DIZ) (Saccharomyces cerevisiae [13]) [mm]	diameter of the inhibition zone (DIZ) (Klebsiella pneumoniae [14]) [mm]	MIC (Bacillus subtilis [15]) [µg/mL]	MIC (Priestia megaterium [16]) [µg/mL]	also measured
CC(=N/NC(=O)COc1ccc2ccccc2c1)/C(Cl)=N\Nc1ccc(Cl)cc1	inactive	20 mm	16.5 (≈ 38.4 µM)	21 mm	inactive	16.5 (≈ 38.4 µM)	inactive	inactive	inactive	16.5 (≈ 38.4 µM)	33 (≈ 76.9 µM)	16 mm	26	24			
CC(=N/NC(=O)COc1ccc(Cl)cc1Cl)/C(Cl)=N\Nc1ccc(Br)cc1	18 mm	21 mm	8.25 (≈ 16.7 µM)	inactive	inactive	33 (≈ 67 µM)	inactive	22 mm	inactive		33 (≈ 67 µM)	inactive	27	20	66 (≈ 134 µM)	16.5 (≈ 33.5 µM)	
CC(=N/NC(=O)COc1ccc(Cl)cc1Cl)/C(=N\Nc1ccc(Br)cc1)Sc1ccccc1	18 mm	20 mm	33 (≈ 58.3 µM)	inactive	inactive	66 (≈ 117 µM)	20 mm	20 mm	inactive		66 (≈ 117 µM)	inactive	23	18	66 (≈ 117 µM)	16.5 (≈ 29.1 µM)	MIC (Micrococcus luteus [17]): 16.5 µg/mL (≈ 29.1 µM)
CC(=N/NC(=O)COc1ccc2ccccc2c1)/C(Cl)=N\Nc1ccc(Br)cc1	18 mm	21 mm	16.5 (≈ 34.8 µM)	inactive	inactive	33 (≈ 69.7 µM)	inactive	21 mm	inactive		33 (≈ 69.7 µM)	inactive	24	21	66 (≈ 139 µM)	16.5 (≈ 34.8 µM)	
CC(=N/NC(=O)COc1ccc(Cl)cc1Cl)/C(=N\Nc1ccc(Cl)cc1)S(=O)(=O)c1ccccc1	29 mm	30 mm	4.12 (≈ 7.45 µM)	30 mm	27 mm	16.5 (≈ 29.8 µM)	26 mm	32 mm	28 mm	4.12 (≈ 7.45 µM)	4.12 (≈ 7.45 µM)	30 mm	32	28	8.25 (≈ 14.9 µM)	8.25 (≈ 14.9 µM)	MIC (Mycolicibacterium phlei [18]): 4.12 µg/mL (≈ 7.45 µM); MIC (Micrococcus luteus [17]): 8.25 µg/mL (≈ 14.9 µM); MIC (Pseudomonas aeruginosa [19]): 16.5 µg/mL (≈ 29.8 µM); MIC (Staphylococcus aureus [20]): 8.25 µg/mL (≈ 14.9 µM)
CC(=O)N1CCN(c2ccc(OCC3COC(Cn4ccnc4)(c4ccc(Cl)cc4Cl)O3)cc2)CC1 (centres undefined) [KETOCONAZOLE]			4.12 (≈ 7.76 µM)								8.25 (≈ 15.5 µM)						zone of inhibition at 50 µg/mL (Saccharomyces cerevisiae [21]): 23 mm; zone of inhibition at 50 µg/mL (Candida albicans [22]): 22 mm
CC(=N\NC(=O)COc1ccc2ccccc2c1)/C(=N\Nc1ccc(Cl)cc1)S(=O)(=O)c1ccccc1	20 mm	24 mm	8.25 (≈ 15.4 µM)	28 mm	23 mm	16.5 (≈ 30.8 µM)	inactive	23 mm	26 mm	8.25 (≈ 15.4 µM)	8.25 (≈ 15.4 µM)	inactive	30	24	33 (≈ 61.7 µM)	16.5 (≈ 30.8 µM)	MIC (Pseudomonas aeruginosa [19]): 16.5 µg/mL (≈ 30.8 µM); MIC (Staphylococcus aureus [20]): 16.5 µg/mL (≈ 30.8 µM)
O=C(O)c1cn(C2CC2)c2cc(N3CCNCC3)c(F)cc2c1=O [CIPROFLOXACIN]						16.5 (≈ 49.8 µM)				16.5 (≈ 49.8 µM)					8.25 (≈ 24.9 µM)	8.25 (≈ 24.9 µM)	zone of inhibition at 50 µg/mL (Priestia megaterium [23]): 24 mm; MIC (Mycolicibacterium phlei [18]): 16.5 µg/mL (≈ 49.8 µM); zone of inhibition at 50 µg/mL (Staphylococcus aureus [24]): 20 mm; zone of inhibition at 50 µg/mL (Klebsiella pneumoniae [25]): 25 mm; zone of inhibition at 50 µg/mL (Pseudomonas aeruginosa [26]): 24 mm; MIC (Micrococcus luteus [17]): 16.5 µg/mL (≈ 49.8 µM); zone of inhibition at 50 µg/mL (Bacillus subtilis [27]): 22 mm; MIC (Pseudomonas aeruginosa [19]): 16.5 µg/mL (≈ 49.8 µM); MIC (Staphylococcus aureus [20]): 8.25 µg/mL (≈ 24.9 µM); zone of inhibition at 50 µg/mL (Mycolicibacterium phlei [28]): 22 mm; zone of inhibition at 50 µg/mL (Micrococcus luteus [29]): 20 mm
CC(=N/NC(=O)COc1ccc(Cl)cc1Cl)/C(Cl)=N\Nc1ccc(Cl)cc1	18 mm	18 mm	16.5 (≈ 36.8 µM)	inactive	inactive	33 (≈ 73.6 µM)	inactive	20 mm	inactive		66 (≈ 147 µM)	15 mm	24	21	66 (≈ 147 µM)	16.5 (≈ 36.8 µM)	
O=C(COc1ccc2ccccc2c1)NN/C=C(\NNC(=O)COc1ccc2ccccc2c1)c1cc2ccccc2oc1=O	18 mm	20 mm	16.5 (≈ 27.5 µM)	inactive	inactive	33 (≈ 54.9 µM)	inactive	20 mm	inactive		66 (≈ 110 µM)	inactive	21	21	66 (≈ 110 µM)	16.5 (≈ 27.5 µM)	
O=C(COc1ccc2ccccc2c1)NNCC(=O)Nc1nccs1	18 mm	20 mm	16.5 (≈ 46.3 µM)	inactive	inactive	33 (≈ 92.6 µM)	inactive	22 mm	inactive		66 (≈ 185 µM)	inactive	22	23	66 (≈ 185 µM)	8.25 (≈ 23.1 µM)	
CC(=N/NC(=O)COc1ccc(Cl)cc1Cl)/C(=N\Nc1ccc(Cl)cc1)Sc1ccccc1	inactive	inactive	4.12 (≈ 7.9 µM)	inactive	inactive	16.5 (≈ 31.6 µM)	inactive	inactive	inactive			13 mm	28	24			
